Experimental findings from ChEMBL document CHEMBL1146446, “Cytotoxic and antiplatelet aggregation principles from Aglaia elliptifolia” (J Nat Prod, 1997) are described below.

In brackets after ≈: the same amount, converted by molar mass.

The test system of experiment [1] is P388. Description: Cytotoxicity against mouse P388 cells. The experiment is classed as functional, cell-based.
The next experiment concerns RPMI-7951. Nature of the experiment: Cytotoxicity against human RPMI7951 cells. In kind it is functional, cell-based.
A further experiment concerns HCT-8. Description: Cytotoxicity against human HCT8 cells. In kind it is functional, cell-based.
Another experiment concerns A549. Nature of the experiment: Cytotoxicity against human A549 cells. The experiment is classed as functional, cell-based.
A short description of experiment [2]: Antiplatelet aggregation activity against ADP-induced rabbit platelet assessed as platelet aggregation at 100 ug/mL relative to control. The experiment is classed as functional, Oryctolagus cuniculus. The procedure, abridged:
(§1)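 Blood from rabbit marginal ear vein was mixed with EDTA to a final 6 mM. It was spun at 90g for 10 min at room temperature to give platelet-rich plasma, then at 500g for 10 min. Platelets were preincubated with sample or 0.5% DMSO for 1 min at 37 °C, then triggered with ADP, arachidonic acid, collagen (10 µg/mL) or PAF (2 ng/mL). Mean ± S.D.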

Experiment [3] is described as follows: Antiplatelet aggregation activity against platelet activating factor-induced rabbit platelet assessed as platelet aggregation at 100 ug/mL relative to control. In kind it is functional, Oryctolagus cuniculus. Summed up:
as §1

The nature of experiment [4]: Antiplatelet aggregation activity against arachidonic acid-induced rabbit platelet assessed as platelet aggregation at 100 ug/mL relative to control. The experiment is classed as functional, Oryctolagus cuniculus. The procedure, abridged: as §1
The subject of a further experiment is KB. Nature of the experiment: Cytotoxicity against human KB cells. In kind it is functional, cell-based.
Experiment [5] in a line: Antiplatelet aggregation activity against collagen-induced rabbit platelet assessed as platelet aggregation at 100 ug/mL relative to control. The experiment is classed as functional, Oryctolagus cuniculus. The procedure, abridged: as §1
A further experiment deals with TE-671. Description: Cytotoxicity against human TE671 cells. In kind it is functional, cell-based.
Experiment [6] has as its system P388. Description: In vivo cytotoxic activity against mouse P388 cells at 1 mg/kg relative to control. The experiment is classed as functional.

As to `COC(=O)[C@H]1[C@@H](O)[C@@]2(O)c3c(OC)cc(OC)cc3O[C@@]2(c2ccc(OC)cc2)[C@@H]1c1ccccc1` [AGLAFOLIN], the IC50 (in general, the concentration that gives 50% inhibition) with P388 [1] was 2 ng/mL (≈ 0.00406 µM); in the experiment on RPMI-7951, 1 ng/mL (≈ 0.00203 µM); in the experiment with HCT-8, 5 ng/mL (≈ 0.0102 µM); in the experiment on A549, 1 ng/mL (≈ 0.00203 µM); in the experiment with KB, 1 ng/mL (≈ 0.00203 µM); with TE-671, 1 ng/mL (≈ 0.00203 µM). The Activity in [2] was 85.2%; in [3] it was 0%; in [4], 0%; in experiment [5], 88.6%.
`COc1cccc2c1C(=O)c1c(O)c3c(c(O)c1C2=O)C[C@@](O)(C(=O)CO)C[C@@H]3O[C@H]1C[C@H](N)[C@H](O)[C@H](C)O1.Cl` [DOXORUBICIN HYDROCHLORIDE]: the IC50 in the experiment with HCT-8 was determined as 300 ng/mL; in the experiment with A549, 150 ng/mL.
On to `COc1cc([C@@H]2c3cc4c(cc3[C@@H](O[C@@H]3O[C@@H]5CO[C@@H](C)O[C@H]5[C@H](O)[C@H]3O)[C@H]3COC(=O)[C@H]23)OCO4)cc(OC)c1O` [ETOPOSIDE], for which the IC50 in the experiment with P388 [1] amounted to 2620 ng/mL (≈ 4.45 µM); with KB, 120 ng/mL (≈ 0.204 µM).
Turning to `COc1ccc([C@@]23Oc4cc(OC)cc(OC)c4[C@]2(O)[C@H](O)[C@H](C(=O)N(C)C)[C@H]3c2ccccc2)cc1` [ROCAGLAMIDE], the IC50 in the experiment with P388 [1] was found to be 5 ng/mL (≈ 0.00989 µM); in the experiment with RPMI-7951, 2 ng/mL (≈ 0.00396 µM); with HCT-8, 7 ng/mL (≈ 0.0138 µM); with A549, 6 ng/mL (≈ 0.0119 µM); in the experiment on KB, 6 ng/mL (≈ 0.0119 µM); with TE-671, 6 ng/mL (≈ 0.0119 µM). In addition, the Activity in experiment [2] worked out at 77.6%; in experiment [3], 85.5%; in experiment [4] it was 90.5%; in [5], 83.8%. Also, the T/C (usually the ratio of treated to control) in the experiment with P388 [6] was found to be 156%.
In the case of `COc1cc2ccc(=O)oc2cc1O` [SCOPOLETIN], the Activity came to 65.3% in [2], 90.5% in experiment [3], 79.2% in experiment [4] and 79.2% in experiment [5]. Further, half-maximal inhibition in the experiment on KB (IC50) was put at 4000 ng/mL (≈ 20.8 µM).
As to `CC[C@]1(O)C[C@@H]2CN(CCc3c([nH]c4ccccc34)[C@@](C(=O)OC)(c3cc4c(cc3OC)N(C)[C@H]3[C@@](O)(C(=O)OC)[C@H](OC(C)=O)[C@]5(CC)C=CCN6CC[C@]43[C@@H]65)C2)C1.O=S(=O)(O)O` [VINBLASTINE SULFATE], the IC50 is 5 ng/mL in the experiment with HCT-8 and 2 ng/mL in the experiment on A549.
